Columns and labels:
[1] = (§1) Neuroprotective activity against serum starvation-induced cell death in Sprague-Dawley rat primary neural cells assessed as neuronal survival rate incubated for 3 days in presence of 100 ng/ml human recombinant IGF-1 by beta3-tubulin-detecting cell-ELISA relative to control; format: functional, cell-based; conditions: Primary neuron, 72 h
Method in brief: (§2)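 Primary neural cells were taken from rat hippocampal and cerebral cortical tissue and grown 4 days in serum-containing medium. They were then switched to serum-free medium for 3 days, with 100 ng/mL IGF-1 plus test agent, to induce starvation death. Neurons were counted by cell-ELISA for βIII-tubulin immunoreactivity. EC50 was reported with its 95% confidence interval.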

[2] = Neuroprotective activity against serum starvation-induced cell death in Sprague-Dawley rat primary neural cells assessed as neuronal survival rate at 10 uM incubated for 3 days in presence of 100 ng/ml human recombinant IGF-1 by beta3-tubulin-detecting cell-ELISA relative to control; format: functional, Primary neuron
Method in brief: (§3)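 Primary neural cells from rat hippocampal and cerebral cortical tissue were grown 4 days in serum-containing medium, then 3 days serum-free to induce death, with or without IGF-1. The line's compound concentration was present during the serum-free phase. Neuron number was estimated by cell-ELISA for βIII-tubulin immunoreactivity. Data are mean ± SEM of four wells.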

[3] = Oral bioavailability in Sprague-Dawley rat at 1 mg/kg by LC/MS/MS analysis; format: ADME, organism-based; conditions: in vivo
[4] = Ratio of drug level in brain to plasma of Sprague-Dawley rat at 0.1 mg/kg, iv by cassette dosing measured at 1 hr by LC/MS/MS analysis; format: ADME, organism-based
[5] = molecular target: CYP2C9 (Homo sapiens, UniProt P11712); assay: Inhibition of CYP2C9 in human liver microsomes at 10 uM incubated for 30 mins by HPLC analysis; format: ADME
[6] = tested on: HepG2; assay: Cytotoxicity against human HepG2 cells assessed as decrease in cellular ATP content at 100 uM after 1 day; format: cell-based; parameters: scale not given: the % may be the effect or the level left; conditions: hepg2, 24 h
[7] = Metabolic clearance in human liver microsomes at 1 umol/L by LC/MS/MS analysis; format: ADME; conditions: read-out: CLH
[8] = Neuroprotective activity against serum starvation-induced cell death in Sprague-Dawley rat primary neural cells assessed as neuronal survival rate at 1 umol/L incubated for 3 days by beta3-tubulin-detecting cell-ELISA relative to control; format: functional, Primary neuron; method in brief: as §3
[9] = Neuroprotective activity against serum starvation-induced cell death in Sprague-Dawley rat primary neural cells assessed as neuronal survival rate at 1 umol/L incubated for 3 days in presence of 3 to 100 ng/ml human recombinant IGF-1 by beta3-tubulin-detecting cell-ELISA; format: functional, Primary neuron; method in brief: as §3
[10] = tested on: Primary neuron; assay: as §1; format: functional, cell-based; method in brief: as §2
[11] = Neuroprotective activity against serum starvation-induced cell death in Sprague-Dawley rat primary neural cells assessed as neuronal survival rate at 0.33 uM incubated for 3 days in presence of 100 ng/ml human recombinant IGF-1 by beta3-tubulin-detecting cell-ELISA relative to control; format: functional, Primary neuron; method in brief: as §3

Chain of CYP2C9 (P11712 whole entry): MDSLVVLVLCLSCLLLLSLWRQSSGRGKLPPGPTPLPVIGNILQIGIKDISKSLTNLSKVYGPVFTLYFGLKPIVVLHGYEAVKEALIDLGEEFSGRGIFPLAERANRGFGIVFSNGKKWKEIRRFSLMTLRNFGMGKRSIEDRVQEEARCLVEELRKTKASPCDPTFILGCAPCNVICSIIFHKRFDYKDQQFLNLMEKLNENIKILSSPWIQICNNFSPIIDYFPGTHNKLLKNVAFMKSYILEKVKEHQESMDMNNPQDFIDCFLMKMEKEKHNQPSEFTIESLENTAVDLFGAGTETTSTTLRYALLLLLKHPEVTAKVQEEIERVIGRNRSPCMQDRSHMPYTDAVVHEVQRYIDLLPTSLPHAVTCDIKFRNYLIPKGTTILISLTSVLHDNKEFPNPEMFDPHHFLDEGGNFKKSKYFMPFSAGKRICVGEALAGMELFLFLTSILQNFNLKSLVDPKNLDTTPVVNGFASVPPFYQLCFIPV

| Compound | EC50 [1] [µM] | further results |
| --- | --- | --- |
| COc1ccc(C2CN(c3c(C)c(C)c4c(c3C)CC(C)(C)O4)CCO2)cc1 (racemic) | 0.37 |  |
| Cc1c(C)c(N2CCN(c3ccc(F)cc3)CC2)c(C)c2c1OC(C)(C)C2 | 0.3 |  |
| Cc1c(C)c(N2CCN(c3ccc(Cl)cc3)CC2)c(C)c2c1OC(C)(C)C2 | 0.66 |  |
| COc1ccc(C2CN(c3c(C)c(C)c4c(c3C)CC(C)(C)O4)CCN2C)cc1 (racemic) | 0.55 |  |
| COc1ccc(N2CCN(c3c(C)c(C)c4c(c3C)CC(C)(C)O4)CC2)cc1OC | 0.27 |  |
| COc1ccc(N2CCN(c3c(C)c(C)c4c(c3C)C[C@@](C)(CO)O4)CC2)cc1 | 0.7 |  |
| Cc1c(C)c(N2CCN(c3ccccc3)CC2)c(C)c2c1OC(C)(C)C2 | 0.38 |  |
| COc1ccc(N2CCN(c3c(C)c(C)c4c(c3C)C[C@](C)(CO)O4)CC2)cc1 | 0.63 |  |
| Cc1c(C)c(N2CCNCC2)c(C)c2c1OC(C)(C)C2 |  | Survival [2]: 20% |
| COc1ccc(N2CCN(c3c(C)c(C)c4c(c3C)C(=O)C(C)(C)O4)CC2)cc1 | 0.12 | bioavailability [3]: 42.3%; Kp at 1 h [4]: 3.4; inhibition at 0.5 h, 10 µM [5]: 83.4% |
| COc1ccc(N2CCN(c3c(C)c(C)c4c(c3C)CC(C)(C)O4)CC2)cn1 | 0.62 |  |
| COc1ccc(N2CCN(c3c(C)c(C)c4c(c3C)CC(C)(C)O4)CC2)c(OC)c1 | 0.39 |  |
| COc1ccc(N2CCN(c3c(C)c(C)c4c(c3C)C(=O)C(C)(C)CO4)CC2)cc1 | 0.51 | inhibition at 0.5 h, 10 µM [5]: 42.1% |
| Cc1c(C)c(N2CCN(c3ccc(C#N)cc3)CC2)c(C)c2c1OC(C)(C)C2 | > 1 |  |
| CC(=O)c1ccc(N2CCN(c3c(C)c(C)c4c(c3C)CC(C)(C)O4)CC2)cc1 | 0.15 | Activity [6]: 68% |
| Cc1ccc(N2CCN(c3c(C)c(C)c4c(c3C)CC(C)(C)O4)CC2)cc1 | 0.13 | microsomal CLint at 1 µM [7]: 30 µL/min/mg |
| COc1ccc(CN2CCN(c3c(C)c(C)c4c(c3C)CC(C)(C)O4)CC2)cc1 | 0.68 |  |
| COc1ccc(N2CCN(c3c(C)c(C)c4c(c3C)C[C@@H](C)O4)CC2)cc1 | 0.44 |  |
| COc1ccc(N2CCN(c3c(C)c(C)c4c(c3C)CCO4)CC2)cc1 | 0.23 |  |
| COc1ccc(N2CCN(c3c(C)c(C)c4c(c3C)C[C@H](C)O4)CC2)cc1 | 0.46 |  |
| COc1ccc(N2CCN(c3c(C)c(C)c4c(c3C)CC(C)(C)O4)CC2)cc1 | 0.15 | Kp at 1 h [4]: 2.9; inhibition at 0.5 h, 10 µM [5]: -0.9%; microsomal CLint at 1 µM [7]: 2 µL/min/mg; fold change (FC) [8]: 3; fold change (FC) [9]: 6; Activity [10]: Dose-dependent effect; fold change (FC) [11]: 3; Activity [6]: 93.3% |
| COc1ccc(N2CCCN(c3c(C)c(C)c4c(c3C)CC(C)(C)O4)CC2)cc1 | 0.076 | microsomal CLint at 1 µM [7]: 87 µL/min/mg |

Reference: ChEMBL document CHEMBL3817802, “Discovery of Benzofuran Derivatives that Collaborate with Insulin-Like Growth Factor 1 (IGF-1) to Promote Neuroprotection” (J Med Chem, 2016)
